In ChEMBL document CHEMBL1134319, “Synthesis and antitumor activity of novel C-7 paclitaxel ethers: discovery of BMS-184476” (J Med Chem, 2001):

What was measured:
[1] = Inhibition of tubulin polymerization compared paclitaxel.; assay type: functional
In short: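 Tubulin polymerization was followed by optical density. The value is the compound concentration giving a change of 0.01 OD/h, expressed as a ratio to the paclitaxel concentration giving the same change.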

[2] = tested on: M109; test: In vivo efficacy against Madison Murine lung carcinoma M109 tumors implanted ip and the drug given ip on days 5 and 8 post implantation.; assay type: functional, Mus musculus
In short: (§1)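 M109 tumor was implanted ip and drug given ip on days 5 and 8 after implantation. Read-out was %T/C of the analogue at its maximum tolerated dose, reported against %T/C for paclitaxel at a historically determined efficacious dose, which is not its MTD. %T/C above 125% is counted as active.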

[3] = tested on: HCT-116; test: Inhibitory activity against human colon tumor cell sensitive to paclitaxel.; assay type: functional, cell-based
[4] = Ratio of IC50 values of HCT116 MDR resistant cell line to HCT-116 sensitive cell line.; assay type: functional
In short: (§2)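 IC50 was measured in the HCT-116/MDR paclitaxel-resistant human colon tumor line and in parental paclitaxel-sensitive HCT-116 cells. The ratio is resistant IC50 divided by sensitive IC50.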

[5] = tested on: M109; test: In vivo efficacy against Madison Murine lung carcinoma M109 tumors implanted sc and the drug given iv every day x 5 beginning 4 days post implantation.; assay type: functional, Mus musculus
In short: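 Murine M109 tumor was implanted subcutaneously, a site distal to drug administration. Dosing was iv daily ×5 starting 4 days after implant. Activity was expressed as gross log cell kill (LCK) of the analogue at its maximum tolerated dose, alongside LCK for paclitaxel at a historically determined efficacious dose. An LCK of 1 is counted as active.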

[6] = organism: Mus musculus; test: Number of cures/total at optimal dose of 40 units for q2dx5;10 schedule in mice infected with HCT/pk (Colon ca.) cells; 1/8; assay type: functional
[7] = organism: Mus musculus; test: Gross log cell kill activity at optimal dose of 2 units for q2dx5;8 schedule in mice infected with A2780 (ovarian carcinoma) cells.; assay type: functional
In short: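 Staged A2780 tumours in mice. Dosing was intravenous, every other day for 5 doses, starting 8 days after implantation. Optimal dose is the one below the excessively toxic dose. Activity is reported as gross log cell kill.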

[8] = organism: Mus musculus; test: Gross log cell kill activity at optimal dose of 30 units for q2dx5;26 schedule in mice infected with L2987 (Lung carcinoma) cells; assay type: functional
[9] = organism: Mus musculus; test: %T/C at optimal dose of 30 units for q2dx5;12 schedule in mice infected with HOC79 (ovarian ca.) cells.
[10] = organism: Mus musculus; test: Number of cures/total at optimal dose of 30 units for q2dx5;12 schedule in mice infected with HOC79 (ovarian ca.) cells; 0/8; assay type: functional
[11] = organism: Mus musculus; test: Gross log cell kill activity at optimal dose of 40 units for q2dx5;10 schedule in mice infected with HCT/pk (Colon ca.) cells.; assay type: functional
[12] = organism: Mus musculus; test: Number of cures/total at optimal dose of 30 units for q2dx5;26 schedule in mice infected with L2987 (Lung carcinoma) cells; 0/8; assay type: functional
[13] = organism: Mus musculus; test: Number of cures/total at optimal dose of 2 units for q2dx5;8 schedule in mice infected with A2780 (ovarian carcinoma) cells; 0/8; assay type: functional
[14] = Ratio of IC50 values of HCT116 MDR resistant cell line to HCT-116 sensitive cell line; assay type: functional; in short: as §2
[15] = tested on: M109; test: In vivo efficacy against Madison Murine lung carcinoma M109 tumors implanted ip and the drug given ip on days 5 and 8 post implantation; assay type: functional, Mus musculus; in short: as §1

Row | IC50 [3] [nM] | SMILES | Ratio [1] | Efficacy [2] | Ratio [4] | also measured
1 | 1.7 | CC(=O)O[C@H]1C(=O)[C@@]2(C)C([C@H](OC(=O)c3ccccc3)[C@]3(O)CC(OC(=O)[C@H](O)[C@@H](NC(=O)OC(C)(C)C)c4ccco4)C(C)=C1C3(C)C)[C@]1(OC(C)=O)CO[C@@H]1C[C@@H]2OCOCCO (some centres not stated) | 0.3 |  | 4.1 | 
2 | 1.3 | COCO[C@H]1C[C@H]2OC[C@@]2(OC(C)=O)C2[C@H](OC(=O)c3ccccc3)[C@]3(O)CC(OC(=O)[C@H](O)[C@@H](NC(=O)OC(C)(C)C)c4ccco4)C(C)=C([C@@H](OC(C)=O)C(=O)[C@@]21C)C3(C)C (some centres not stated) | 0.4 | 118 | 5.6 | 
3 | 1.3 | CO[C@H]1C[C@H]2OC[C@@]2(OC(C)=O)C2[C@H](OC(=O)c3ccccc3)[C@]3(O)CC(OC(=O)[C@H](O)[C@@H](NC(=O)OC(C)(C)C)c4ccco4)C(C)=C([C@@H](OC(C)=O)C(=O)[C@@]21C)C3(C)C (some centres not stated) | 0.4 |  |  | Ratio [14]: 1.7; Efficacy [15]: 121
4 | 1.7 | CSCO[C@H]1C[C@H]2OC[C@@]2(OC(C)=O)C2[C@H](OC(=O)c3ccccc3)[C@]3(O)CC(OC(=O)[C@H](O)[C@@H](NC(=O)OC(C)C)c4ccccc4)C(C)=C([C@@H](OC(C)=O)C(=O)[C@@]21C)C3(C)C (some centres not stated) | 1.6 | 191 |  | Efficacy [5]: 0.5
5 | 1.7 | CSCO[C@H]1C[C@H]2OC[C@@]2(OC(C)=O)C2[C@H](OC(=O)c3ccccc3)[C@]3(O)CC(OC(=O)[C@H](O)[C@@H](NC(=O)OC(C)(C)C)c4ccco4)C(C)=C([C@@H](OC(C)=O)C(=O)[C@@]21C)C3(C)C (some centres not stated) | 1.6 | 104 | 1 | 
6 | 0.7 | CSCO[C@H]1C[C@H]2OC[C@@]2(OC(C)=O)C2[C@H](OC(=O)c3ccccc3)[C@]3(O)CC(OC(=O)[C@H](O)[C@H](C=C(C)C)NC(=O)OC(C)(C)C)C(C)=C([C@@H](OC(C)=O)C(=O)[C@@]21C)C3(C)C (some centres not stated) | 1.1 | 109 | 3.3 | 
7 | 1.1 | COCO[C@H]1C[C@H]2OC[C@@]2(OC(C)=O)C2[C@H](OC(=O)c3ccccc3)[C@]3(O)CC(OC(=O)[C@H](O)[C@@H](NC(=O)OC(C)(C)C)c4ccccc4)C(C)=C([C@@H](OC(C)=O)C(=O)[C@@]21C)C3(C)C (some centres not stated) | 0.2 | 118 | 2 | 

Second part, the compound before the results:

Row | SMILES | IC50 [3] [nM] | Ratio [1] | Efficacy [2] | Ratio [4] | also measured
8 | CC(=O)O[C@H]1C(=O)[C@@]2(C)C([C@H](OC(=O)c3ccccc3)[C@]3(O)CC(OC(=O)[C@H](O)[C@@H](NC(=O)OC(C)C)c4ccco4)C(C)=C1C3(C)C)[C@]1(OC(C)=O)CO[C@@H]1C[C@@H]2OCOCCO (some centres not stated) | 0.9 | 0.3 | 145 |  | 
9 | CCOCO[C@H]1C[C@H]2OC[C@@]2(OC(C)=O)C2[C@H](OC(=O)c3ccccc3)[C@]3(O)CC(OC(=O)[C@H](O)[C@@H](NC(=O)c4ccccc4)c4ccccc4)C(C)=C([C@@H](OC(C)=O)C(=O)[C@@]21C)C3(C)C (some centres not stated) | 2.2 | 0.6 | 132 |  | 
10 | COCO[C@H]1C[C@H]2OC[C@@]2(OC(C)=O)C2[C@H](OC(=O)c3ccccc3)[C@]3(O)CC(OC(=O)[C@H](O)[C@@H](NC(=O)OCc4ccccc4)c4ccccc4)C(C)=C([C@@H](OC(C)=O)C(=O)[C@@]21C)C3(C)C (some centres not stated) | 1.4 | 0.6 | 139 |  | 
11 | CSCO[C@H]1C[C@H]2OC[C@@]2(OC(C)=O)C2[C@H](OC(=O)c3ccccc3)[C@]3(O)CC(OC(=O)[C@H](O)[C@@H](NC(=O)c4ccccc4)c4ccco4)C(C)=C([C@@H](OC(C)=O)C(=O)[C@@]21C)C3(C)C (some centres not stated) | 0.6 | 1 | 191 |  | Efficacy [5]: 1.1
12 | CCCCOC(=O)N[C@@H](c1ccccc1)[C@@H](O)C(=O)OC1C[C@@]2(O)[C@@H](OC(=O)c3ccccc3)C3[C@](C)(C(=O)[C@H](OC(C)=O)C(=C1C)C2(C)C)[C@@H](OCSC)C[C@H]1OC[C@@]31OC(C)=O (some centres not stated) | 1.2 | 0.6 | 177 |  | Efficacy [5]: 0.2
13 | CC(=O)O[C@H]1C(=O)[C@@]2(C)[C@H]([C@H](OC(=O)c3ccccc3)[C@]3(O)C[C@H](OC(=O)[C@H](O)[C@@H](NC(=O)c4ccccc4)c4ccccc4)C(C)=C1C3(C)C)[C@]1(OC(C)=O)CO[C@@H]1C[C@@H]2O [PACLITAXEL] |  | 1 |  | 200 | C/T [6]: 1; LCK [7]: 6.1; LCK [8]: 1.3; %T/C [9]: 273%; C/T [10]: 0; LCK [11]: 2.8; C/T [12]: 0; C/T [13]: 0
14 | COCO[C@H]1C[C@H]2OC[C@@]2(OC(C)=O)C2[C@H](OC(=O)c3ccccc3)[C@]3(O)CC(OC(=O)[C@H](O)[C@@H](NC(=O)c4ccccc4)c4ccccc4)C(C)=C([C@@H](OC(C)=O)C(=O)[C@@]21C)C3(C)C (some centres not stated) | 1.4 | 0.5 | 192 | 10 | 
15 | CC(=O)O[C@H]1C(=O)[C@@]2(C)C([C@H](OC(=O)c3ccccc3)[C@]3(O)CC(OC(=O)[C@H](O)[C@@H](NC(=O)c4ccccc4)c4ccccc4)C(C)=C1C3(C)C)[C@]1(OC(C)=O)CO[C@@H]1C[C@@H]2OCOCCO (some centres not stated) | 1.1 | 1 | 238 |  | Efficacy [5]: 0.9
16 | COCO[C@H]1C[C@H]2OC[C@@]2(OC(C)=O)C2[C@H](OC(=O)c3ccccc3)[C@]3(O)CC(OC(=O)[C@H](O)[C@@H](NC(=O)c4ccccc4)c4ccco4)C(C)=C([C@@H](OC(C)=O)C(=O)[C@@]21C)C3(C)C (some centres not stated) | 2.1 | 2.3 |  |  | Efficacy [15]: 115
17 | CC(=O)O[C@H]1C(=O)[C@@]2(C)C([C@H](OC(=O)c3ccccc3)[C@]3(O)CC(OC(=O)[C@H](O)[C@@H](NC(=O)OC(C)(C)C)c4ccccc4)C(C)=C1C3(C)C)[C@]1(OC(C)=O)CO[C@@H]1C[C@@H]2OCOCCO (some centres not stated) | 1.1 | 1.6 | 136 | 0.7 | 
18 | COCCOCO[C@H]1C[C@H]2OC[C@@]2(OC(C)=O)C2[C@H](OC(=O)c3ccccc3)[C@]3(O)CC(OC(=O)[C@H](O)[C@@H](NC(=O)c4ccccc4)c4ccccc4)C(C)=C([C@@H](OC(C)=O)C(=O)[C@@]21C)C3(C)C (some centres not stated) | 0.9 | 1.1 | 132 |  | 
